Like-named read-outs stand apart in the source and are kept apart here. No end group written: not given here.
Legend:
[1] = molecular target: recombinant human survivin (Homo sapiens, UniProt O15392); test: Saturation binding assay of peptides to recombinant survivin protein; settings: QCM sensorgram, result in words
Outline: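 Quartz crystal microbalance. Recombinant human survivin (40 μg/mL) amide-coupled to the gold electrode of the sensor chip, with the chip soaked in buffer. 8 μL aliquots of test peptide solutions (10–256 μmol L⁻¹ as injected) added sequentially to the cuvette. Frequency change monitored over time. Kd derived by kinetic analysis using a one-binding-site model.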

[2] = test system: MDA‐MB‐231 cells; test: Cell proliferation assay; format: cell-based, human; settings: MTT, different concentrations, 48 h
[3] = test system: MIA PaCa‐2 cells; test: Cell proliferation assay; format: cell-based, human; settings: MTT, different concentrations, 48 h
Outline: (§1)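 Cells treated 48 h with test compound at 1, 10 or 100 µmol L⁻¹, or with 1% DMSO solvent alone. Culture media: MIA PaCa-2 in low-glucose DMEM with 10% FBS; MCF-10A in DMEM/F-12 with 5% horse serum, EGF, insulin and hydrocortisone. MTT added for 4 h, then cells lysed in DMSO. OD read at 570 nm (650 nm correction). Viability expressed relative to DMSO-treated cells (100%). Mean ± SD, n = 5–6; Kruskal-Wallis test with Dunn's post hoc test.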

[4] = test system: human serum albumin (HSA); test: QCM response to human serum albumin-immobilized sensor chip; format: binding; settings: QCM sensorgram, result in words
Outline: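 Quartz crystal microbalance run with an HSA-immobilized sensor chip. Test compound added to the cuvette in successive portions, giving overall cuvette concentrations that start at 1 and 10 nmol L⁻¹. Frequency change recorded over time as the binding response.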

[5] = test system: MCF‐10A cells; test: Cell proliferation assay; format: cell-based, human; settings: MTT, 1, 10 or 100 µmol L^−1, 48 h
Outline: as §1

[6] = test system: survivin in MDA‐MB‐231 cells; test: Western blot of survivin protein expression, MDA-MB-231; format: cell-based, human; settings: 10 or 40 μmol L^−1, 48 h, vs vehicle control, n = 3
[7] = test system: survivin in MIA PaCa‐2 cells; test: Western blot of survivin protein expression, MIA PaCa-2; format: cell-based, human; settings: 40 µmol L^−1, 48 h, P = .366, without statistical significance, n = 3
[8] = test system: cleaved caspase‐3 in MIA PaCa‐2 cells; test: Western blot of cleaved caspase-3, MIA PaCa-2; format: cell-based, human; settings: even at 10 µmol L^−1, 48 h, vs untreated cells, n = 3
[9] = test system: MIA PaCa‐2 cells; test: Flow cytometry, annexin V-FITC/PI apoptosis; format: cell-based, human; settings: n = 3
[10] = molecular target: T1, recombinant human survivin (human, UniProt O15392); test: quartz crystal microbalance
[11] = molecular target: T1, recombinant human survivin; test: quartz crystal microbalance; remark: listed apart in the source

T1 sequence (O15392 whole entry): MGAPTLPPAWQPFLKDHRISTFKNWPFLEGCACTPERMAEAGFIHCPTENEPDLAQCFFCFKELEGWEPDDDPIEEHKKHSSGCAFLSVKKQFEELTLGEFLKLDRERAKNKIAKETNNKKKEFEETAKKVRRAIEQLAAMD
recombinant human survivin (Homo sapiens, UniProt O15392), sequence (O15392 whole entry): as above

**Q.** For “Ac-rrrrrrrrr-ahx-QLDMFKE-NH2 [r9‐scINC16‐22]”, which “QCM response to survivin-immobilized sensor chip” value [1] is on record?
**A.** Its value is “negligible response”.

**Q.** And the “antiproliferative effect on MDA‐MB‐231 cells (in words)” value [2]?
**A.** The value was “no significant antiproliferative effect”.

**Q.** And the “antiproliferative effect on MIA PaCa‐2 cells (in words)” value [3]?
**A.** Its value is “no significant antiproliferative effect”.

**Q.** How did the “QCM response to survivin-immobilized sensor chip” value [1] turn out when `CSCC[C@H](NC(=O)[C@H](CC(C)C)NC(=O)[C@H](CCCCN)NC(=O)[C@H](CCC(N)=O)NC(=O)[C@H](CC(=O)O)NC(=O)CCCCCNC(=O)[C@@H](CCCNC(=N)N)NC(=O)[C@@H](CCCNC(=N)N)NC(=O)[C@@H](CCCNC(=N)N)NC(=O)[C@@H](CCCNC(=N)N)NC(=O)[C@@H](CCCNC(=N)N)NC(=O)[C@@H](CCCNC(=N)N)NC(=O)[C@@H](CCCNC(=N)N)NC(=O)[C@@H](CCCNC(=N)N)NC(=O)[C@@H](CCCNC(=N)N)NC(C)=O)C(=O)N[C@@H](CCC(=O)O)C(=O)N[C@@H](Cc1ccccc1)C(N)=O` [r9‐INC16‐22] was run?
**A.** Its value is “strongly responded to survivin in a dose‐dependent manner”.

**Q.** What about the “QCM response to HSA-immobilized sensor chip” value [4] of the same molecule?
**A.** Its value is “no significant response”.

**Q.** And the “antiproliferative effect on MCF‐10A cells (in words)” value [5]?
**A.** The value was “No marked antiproliferative effect”.

**Q.** What about the “protein expression level of survivin in MDA‐MB‐231 cells” value [6] of the same molecule?
**A.** The value was “Neither the treatment with r9‐INC16‐22 at a concentration of 10 μmol L^−1 nor at 40 μmol L^−1 showed any significant decrease”.

**Q.** What about the “protein expression level of survivin in MIA PaCa‐2 cells” value [7] of the same molecule?
**A.** The value was “apparently reduced the protein level”.

**Q.** What about the “expression of cleaved caspase‐3 in MIA PaCa‐2 cells” value [8] of the same molecule?
**A.** The value was “significantly increased”.

**Q.** What about the early apoptosis rate ([9]; MIA PaCa‐2, 10 μmol L^−1, 24 h) of the same molecule?
**A.** The early apoptosis rate was 52.4%.

**Q.** And the “late apoptosis and necrosis rate” value ([9]; MIA PaCa‐2, 10 μmol L^−1, 24 h)?
**A.** The value was 29.4%.

**Q.** What about the early apoptosis rate ([9]; MIA PaCa‐2, 50 μmol L^−1, 24 h) of the same molecule?
**A.** Its early apoptosis rate is 49.6%.

**Q.** What about the “late apoptosis and necrosis rate” value ([9]; MIA PaCa‐2, 50 μmol L^−1, 24 h) of the same molecule?
**A.** The value was 44.2%.

**Q.** Which Kd [10] does the source give for EEAERMFTR-NH2 [INC_(39-47)] here?
**A.** Its Kd is 135 nM.

**Q.** QLDMFKE-NH2 [scINC_(16-22)] was tested. Which Kd [11] did it give?
**A.** Its Kd is > 300 nM.

**Q.** With CDQKLMEF-NH2 [INC_(15-22)] as the molecule, how does the Kd [11] read?
**A.** Its Kd is 248 nM.

**Q.** Which Kd [11] does the source give for DQKLMEFLCNMDNKDLVWL-NH2 [INC_(16-34)] here?
**A.** Its Kd is 160 nM.

**Q.** How did the Kd [10] turn out when DQKLMEF-NH2 [INC_(16-22)] was run?
**A.** Its Kd is 91.4 nM.

**Q.** Which Kd [10] does the source give for LVWLEEIQ-NH2 [INC_(31-38)] here?
**A.** The Kd was 108 nM.

**Q.** For DNKDLVWL-NH2 [INC_(27-34)], which Kd [10] is on record?
**A.** The Kd was 255 nM.

**Q.** GPIHLLEL-NH2 [INC_(7-14)] was tested. Which Kd [10] did it give?
**A.** The Kd was 214 nM.

B1: FITC-INC_(16-22) (peptide)
peptide: DQKLMEF
HELM: PEPTIDE1{[O=C1OC2(c3ccc(O)cc3Oc3cc(O)ccc32)c2ccc(NC(=S)[*:2])cc21].[O=C(CCCCCN[*:1])[*:2]].D.Q.K.L.M.E.F.[am]}$$$$V2.0
SMILES: CSCC[C@H](NC(=O)[C@H](CC(C)C)NC(=O)[C@H](CCCCN)NC(=O)[C@H](CCC(N)=O)NC(=O)[C@H](CC(=O)O)NC(=O)CCCCCNC(=S)Nc1ccc2c(c1)C(=O)OC21c2ccc(O)cc2Oc2cc(O)ccc21)C(=O)N[C@@H](CCC(=O)O)C(=O)N[C@@H](Cc1ccccc1)C(N)=O
**Q.** B1 was tested. Which Kd [11] did it give?
**A.** The Kd was 66 nM.

**Q.** For LCNMDNKD-NH2 [INC_(23-30)], which Kd [10] is on record?
**A.** The Kd was 117 nM.

— article PMC7156834 (Cancer Science, 2020)
